Data taken from ChEMBL document CHEMBL4138150, “Quinoline derivatives bearing pyrazole moiety: Synthesis and biological evaluation as possible antibacterial and antifungal agents” (2018).
Values after ≈ are worked out from the molar mass of the structure shown.

What was measured:
Type in all cases: functional
[1] = test system: Aspergillus fumigatus; experiment: Antimicrobial activity against Aspergillus fumigatus RCMB 02564 assessed as diameter of zone inhibition at 5 mg/ml after 72 hrs by agar well diffusion assay; conditions: RCMB 02564, 72 h, read-out: DIZ
In short: (§1)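 Fungi (1 x10^6 CFU/mL, 100 µL) were spread on Sabouraud dextrose agar. 10 mm wells were loaded with 100 µL of test solution at 5 mg/mL in DMSO, or amphotericin B standard at 1 mg/mL. A DMSO negative control was included. Plates were incubated 72 h at 28 °C. Inhibition zone diameter (mm) was recorded as the average of triplicate runs.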

[2] = test system: Shigella flexneri; experiment: Antimicrobial activity against Shigella flexneri RCMB 0100542 assessed as diameter of zone inhibition at 5 mg/ml after 24 hrs by agar well diffusion assay; conditions: RCMB 0100542, 24 h, read-out: DIZ
In short: (§2)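 Agar well diffusion: 100 µL of 1 x10^8 CFU/mL bacteria was spread on nutrient agar. 10 mm wells received 100 µL of compound at 5 mg/mL in DMSO, or ampicillin or gentamycin standards at 1 mg/mL. DMSO served as negative control. Plates were incubated 24 h at 37 °C. Inhibition zone diameter (mm) was measured as the mean of triplicates.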

[3] = test system: Staphylococcus epidermidis; experiment: Antimicrobial activity against Staphylococcus epidermidis RCMB 010024 assessed as diameter of zone inhibition at 5 mg/ml after 24 hrs by agar well diffusion assay; conditions: RCMB 010024, 24 h, read-out: DIZ; in short: as §2
[4] = test system: Staphylococcus aureus; experiment: Antimicrobial activity against Staphylococcus aureus RCMB 010027 after overnight incubation by macro-tube dilution technique
In short: (§3)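 Macro-tube twofold dilution following NCCLS guidance, run in nutrient broth. The first tube held 10 mg compound in 2.0 mL DMSO and was serially halved 1:1 into 1.0 mL broth through tube 14; tube 15 was the control. The inoculum was suspended to turbidity in 5.0 mL broth, 0.2 mL was diluted into 40 mL, and 1.0 mL was added per tube. Tubes were incubated overnight at 37 °C. MIC was the lowest concentration with no growth.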

[5] = test system: Proteus vulgaris; experiment: Antimicrobial activity against Proteus vulgaris RCMB 010085 assessed as diameter of zone inhibition at 5 mg/ml after 24 hrs by agar well diffusion assay; conditions: RCMB 010085, 24 h, read-out: DIZ; in short: as §2
[6] = test system: Bacillus subtilis; experiment: Antimicrobial activity against Bacillus subtilis RCMB 010063 after overnight incubation by macro-tube dilution technique; in short: as §3
[7] = test system: Klebsiella pneumoniae; experiment: Antimicrobial activity against Klebsiella pneumoniae RCMB 010093 after overnight incubation by macro-tube dilution technique; in short: as §3
[8] = test system: Proteus vulgaris; experiment: Antimicrobial activity against Proteus vulgaris RCMB 010085 after overnight incubation by macro-tube dilution technique; in short: as §3
[9] = test system: Candida albicans; experiment: Antimicrobial activity against Candida albicans RCMB 05035 after 72 hrs by macro-tube dilution technique; conditions: RCMB 05035, 72 h
In short: (§4)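 Twofold macro-tube dilution following NCCLS guidance, run in malt extract broth. 10 mg compound in 2.0 mL DMSO in tube 1 was serially diluted 1:1 through tube 14 into 1.0 mL broth; tube 15 was the control. Culture was suspended to turbidity in 5.0 mL broth, 0.2 mL was diluted into 40 mL, and 1.0 mL was added per tube. Incubation was 72 h at 30 °C. MIC was the lowest concentration with no growth.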

[10] = test system: Bacillus subtilis; experiment: Antimicrobial activity against Bacillus subtilis RCMB 010063 assessed as diameter of zone inhibition at 5 mg/ml after 24 hrs by agar well diffusion assay; conditions: RCMB 010063, 24 h, read-out: DIZ; in short: as §2
[11] = test system: Aspergillus clavatus; experiment: Antimicrobial activity against Aspergillus clavatus RCMB 02593 assessed as diameter of zone inhibition at 5 mg/ml after 72 hrs by agar well diffusion assay; conditions: RCMB 02593, 72 h, read-out: DIZ; in short: as §1
[12] = test system: Candida albicans; experiment: Antimicrobial activity against Candida albicans RCMB 05035 assessed as diameter of zone inhibition at 5 mg/ml after 72 hrs by agar well diffusion assay; conditions: RCMB 05035, 72 h, read-out: DIZ; in short: as §1
[13] = test system: Klebsiella pneumoniae; experiment: Antimicrobial activity against Klebsiella pneumoniae RCMB 010093 assessed as diameter of zone inhibition at 5 mg/ml after 24 hrs by agar well diffusion assay; conditions: RCMB 010093, 24 h, read-out: DIZ; in short: as §2
[14] = test system: Staphylococcus epidermidis; experiment: Antimicrobial activity against Staphylococcus epidermidis RCMB 010024 after overnight incubation by macro-tube dilution technique; in short: as §3
[15] = test system: Shigella flexneri; experiment: Antimicrobial activity against Shigella flexneri RCMB 0100542 after overnight incubation by macro-tube dilution technique; in short: as §3
[16] = test system: Staphylococcus aureus; experiment: Antimicrobial activity against Staphylococcus aureus RCMB 010027 assessed as diameter of zone inhibition at 5 mg/ml after 24 hrs by agar well diffusion assay; conditions: RCMB 010027, 24 h, read-out: DIZ; in short: as §2
[17] = test system: Aspergillus clavatus; experiment: Antimicrobial activity against Aspergillus clavatus RCMB 02593 after 72 hrs by macro-tube dilution technique; conditions: RCMB 02593, 72 h; in short: as §4
[18] = test system: Aspergillus fumigatus; experiment: Antimicrobial activity against Aspergillus fumigatus RCMB 02564 after 72 hrs by macro-tube dilution technique; conditions: RCMB 02564, 72 h; in short: as §4
[19] = test system: Proteus vulgaris; experiment: Potency index, ratio of Gentamycin IC50 to compound IC50 for Proteus vulgaris RCMB 010085

SMILES	MIC [4]	MIC [6]	MIC [7]	MIC [8]	MIC [9]	MIC [14]	MIC [15]	MIC [17]	MIC [18]	zone of inhibition at 5000 µg/mL [1]	zone of inhibition at 5000 µg/mL [2]	zone of inhibition at 5000 µg/mL [3]	zone of inhibition at 5000 µg/mL [5]	zone of inhibition at 5000 µg/mL [10]	zone of inhibition at 5000 µg/mL [11]	zone of inhibition at 5000 µg/mL [12]	zone of inhibition at 5000 µg/mL [13]	zone of inhibition at 5000 µg/mL [16]	Ratio [19]
COc1ccc(C2=NN(c3ccccc3)C(c3ccc(Oc4ccc5ccccc5n4)cc3)C2)cc1 (centres undefined)										16.2 mm	14.4 mm	13.1 mm	13.5 mm	0 mm	14.5 mm	11.6 mm	15.9 mm	12.1 mm	
COc1ccc(C2CC(c3ccc(Oc4ccc5ccccc5n4)cc3)=NN2)cc1 (centres undefined)										13.5 mm	14.3 mm	14.6 mm	14.3 mm	13.7 mm	14.2 mm	12.1 mm	16.2 mm	13.1 mm	
CSc1nn(-c2ccc3ccccc3n2)c(N)c1C#N										15.7 mm	16.2 mm	16.2 mm	12.3 mm	19.8 mm	15.9 mm	16.8 mm	15.3 mm	18.9 mm	
COc1ccc(C2=NNC(c3ccc(Oc4ccc5ccccc5n4)cc3)C2)cc1 (centres undefined)										15.6 mm	15.4 mm	18.6 mm	16.2 mm	19.4 mm	12.8 mm	11.6 mm	0 mm	16.2 mm	
Clc1ccccc1C1CC(c2ccc(Oc3ccc4ccccc4n3)cc2)=NN1c1ccccc1 (centres undefined)										12.3 mm	0 mm	0 mm	12.4 mm	16.4 mm	0 mm	9.3 mm	13.3 mm	14.8 mm	
COc1ccc(C(=O)/C=C/c2ccc(Oc3ccc4ccccc4n3)cc2)cc1										10.7 mm	0 mm	10.6 mm	0 mm	0 mm	11.5 mm	0 mm	7.2 mm	8.7 mm	
N#Cc1c(-c2cccc(Cl)c2)nn(-c2ccc3ccccc3n2)c1N										12.3 mm	0 mm	11.6 mm	0 mm	13.3 mm	13.2 mm	15.2 mm	0 mm	10.3 mm	

More lines, main results first:

MIC [4]	MIC [6]	MIC [7]	MIC [8]	MIC [9]	MIC [14]	MIC [15]	MIC [17]	MIC [18]	SMILES	zone of inhibition at 5000 µg/mL [1]	zone of inhibition at 5000 µg/mL [2]	zone of inhibition at 5000 µg/mL [3]	zone of inhibition at 5000 µg/mL [5]	zone of inhibition at 5000 µg/mL [10]	zone of inhibition at 5000 µg/mL [11]	zone of inhibition at 5000 µg/mL [12]	zone of inhibition at 5000 µg/mL [13]	zone of inhibition at 5000 µg/mL [16]	Ratio [19]
0.97 µg/mL (≈ 2.29 µM)	0.97 µg/mL (≈ 2.29 µM)	3.9 µg/mL (≈ 9.2 µM)	3.9 µg/mL (≈ 9.2 µM)	3.9 µg/mL (≈ 9.2 µM)	3.9 µg/mL (≈ 9.2 µM)	3.9 µg/mL (≈ 9.2 µM)	7.81 µg/mL (≈ 18.4 µM)	15.6 µg/mL (≈ 36.9 µM)	Clc1ccc(-c2nn(-c3ccccc3)cc2/C=N/Nc2ccc3ccccc3n2)cc1	21.5 mm	21.8 mm	25.7 mm	21.4 mm	27.6 mm	19.8 mm	24.9 mm	22.9 mm	24.5 mm	
0.97 µg/mL (≈ 2.43 µM)	1.95 µg/mL (≈ 4.88 µM)	1.95 µg/mL (≈ 4.88 µM)	0.97 µg/mL (≈ 2.43 µM)	1.95 µg/mL (≈ 4.88 µM)	0.97 µg/mL (≈ 2.43 µM)	1.95 µg/mL (≈ 4.88 µM)	15.6 µg/mL (≈ 39.1 µM)	7.81 µg/mL (≈ 19.5 µM)	Clc1ccccc1C1CC(c2ccc(Oc3ccc4ccccc4n3)cc2)=NN1 (centres undefined)	21.4 mm	23.6 mm	25.3 mm	23.6 mm	24.2 mm	17.5 mm	18.5 mm	22.8 mm	23.9 mm	2
				1.95 µg/mL (≈ 5.94 µM)			7.81 µg/mL (≈ 23.8 µM)	7.81 µg/mL (≈ 23.8 µM)	CCOC(=O)c1c(SC)nn(-c2ccc3ccccc3n2)c1N	18.7 mm	0 mm	17.8 mm	0 mm	19.8 mm	19.3 mm	20.3 mm	0 mm	15.8 mm	
3.9 µg/mL (≈ 10 µM)	1.97 µg/mL (≈ 5.06 µM)	3.9 µg/mL (≈ 10 µM)	7.81 µg/mL (≈ 20.1 µM)	7.81 µg/mL (≈ 20.1 µM)	3.9 µg/mL (≈ 10 µM)	7.81 µg/mL (≈ 20.1 µM)	15.6 µg/mL (≈ 40.1 µM)	7.81 µg/mL (≈ 20.1 µM)	C(=N\Nc1ccc2ccccc2n1)/c1cn(-c2ccccc2)nc1-c1ccccc1	17.5 mm	20.1 mm	23.4 mm	20.2 mm	23.2 mm	18.4 mm	19.6 mm	21.2 mm	22.2 mm	
3.9 µg/mL (≈ 15.6 µM)	0.98 µg/mL (≈ 3.93 µM)	31.2 µg/mL (≈ 125 µM)	500 µg/mL (≈ 2010 µM)	1.95 µg/mL (≈ 7.82 µM)	0.98 µg/mL (≈ 3.93 µM)	31.2 µg/mL (≈ 125 µM)	7.8 µg/mL (≈ 31.3 µM)	15.6 µg/mL (≈ 62.7 µM)	Cc1nn(-c2ccc3ccccc3n2)c(N)c1C#N	16.8 mm	15.9 mm	20.6 mm	11.6 mm	20.9 mm	18.3 mm	20.4 mm	15.7 mm	19.2 mm	
1.95 µg/mL (≈ 6.58 µM)	1.95 µg/mL (≈ 6.58 µM)	31.2 µg/mL (≈ 105 µM)	125 µg/mL (≈ 422 µM)	1.95 µg/mL (≈ 6.58 µM)	15.6 µg/mL (≈ 52.7 µM)	15.6 µg/mL (≈ 52.7 µM)	3.9 µg/mL (≈ 13.2 µM)	31.2 µg/mL (≈ 105 µM)	CCOC(=O)c1c(C)nn(-c2ccc3ccccc3n2)c1N	16.3 mm	16.8 mm	17.3 mm	13.6 mm	20.2 mm	18.6 mm	19.8 mm	15.9 mm	20.3 mm	
1.95 µg/mL (≈ 4.83 µM)	0.49 µg/mL (≈ 1.21 µM)	7.81 µg/mL (≈ 19.4 µM)	31.2 µg/mL (≈ 77.4 µM)	0.49 µg/mL (≈ 1.21 µM)	0.98 µg/mL (≈ 2.43 µM)	7.81 µg/mL (≈ 19.4 µM)	7.81 µg/mL (≈ 19.4 µM)	0.98 µg/mL (≈ 2.43 µM)	Cc1ccc(-c2nn(-c3ccccc3)cc2/C=N/Nc2ccc3ccccc3n2)cc1	20.5 mm	18.3 mm	20.7 mm	16.2 mm	22.4 mm	18.3 mm	22.1 mm	17.6 mm	20.3 mm	
